CHO-K1 Ca antag – nonselective inhibitor or artifact in parental CHO-K1 cells; ATP-induced calcium, Fluo-8 fluorescence; inhibition, % at 3 µM; 0.6% of 360,000 active;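 active means inhibition above a per-plate cutoff, the plate's mean sample inhibition plus 3 SD, cut at about 24% in these data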;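 further: 0% = DMSO plus EC80 ATP and 100% = DMSO alone without ATP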
CHO-K1 Ca PAM – counter-screen for M1 PAMs: effect in parental CHO-K1 cells | 0.02% of 360,000 active | activation, % at 3 µM | ATP EC20, Fluo-8 calcium fluorescence; 0% at ATP EC20, 100% at ATP max;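 active means activation above the run cutoff, the mean activation of all test compounds plus 3 SD, cut at about 40% in these data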;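 further: peak over basal fluorescence ratio in a 140 s read after ATP addition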
CHRM5 PAM – CHRM5 positive allosteric modulation. P08912. CHO-K1 hM5, Fluo-8 calcium, ACh EC20 PAM; 0% = ACh EC20, 100% = ACh EC100. activation, % at 3 µM. 0.3% of 360,000 active. AID 624038;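 active means activation above the run cutoff, the mean activation of all test compounds plus 3 SD, cut at about 18% in these data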
Target sequence (P08912 whole entry, looked up): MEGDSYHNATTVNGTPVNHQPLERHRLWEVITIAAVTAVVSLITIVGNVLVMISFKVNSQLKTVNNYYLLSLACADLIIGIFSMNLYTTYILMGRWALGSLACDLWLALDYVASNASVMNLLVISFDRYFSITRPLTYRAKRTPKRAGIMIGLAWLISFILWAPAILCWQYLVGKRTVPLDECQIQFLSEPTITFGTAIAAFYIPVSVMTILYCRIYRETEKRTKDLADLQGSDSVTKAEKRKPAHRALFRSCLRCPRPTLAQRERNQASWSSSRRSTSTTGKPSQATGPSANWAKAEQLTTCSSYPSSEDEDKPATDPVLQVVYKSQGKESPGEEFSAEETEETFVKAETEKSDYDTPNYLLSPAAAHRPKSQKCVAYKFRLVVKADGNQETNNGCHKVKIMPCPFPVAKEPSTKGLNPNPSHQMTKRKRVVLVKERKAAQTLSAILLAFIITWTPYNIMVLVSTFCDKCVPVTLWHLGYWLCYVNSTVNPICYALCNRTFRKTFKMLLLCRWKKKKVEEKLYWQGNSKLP
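Assay system: CHO-K1 hM5 cells. Also added: acetylcholine at EC20 concentration, added after compound. Dosing: 3 µM, single dose. Times: compound preincubation 140 s before EC20 acetylcholine addition. Signal: Fluo-8 calcium fluorescence. Measure: % activation relative to EC20 and EC100 ACh responses. Repeats: singlicate, one well per test compound.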
CHRM5 agonist – agonists of human muscarinic M5 receptor (CHRM5); P08912; CHO-K1 hM5 cells, Fluo-8 calcium fluorescence; 0% DMSO wells, 100% maximal acetylcholine response; activation, % at 3 µM; 0.19% of 360,000 active;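 active means activation above the run's mean over test compounds plus 3 SD, cut at about 23% in these data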;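 further: signal is peak over basal fluorescence ratio across the kinetic read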
CHO-K1 Ca ag – counter-screen for M1 agonists: effect in parental CHO-K1 cells | Fluo-8 calcium fluorescence; scaled to maximal ATP response, vehicle zero | activation, % at 3 µM | 0.48% of 360,000 active | AID 602248; in the data active means activation above about 15%;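 further: untransfected CHO-K1 host cells lacking M1 receptor as counterscreen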
M5 antag – CHRM5 antagonism in calcium assay; P08912; CHO-hM5 cells, Fluo-8 calcium fluorescence, ACh EC80; inhibition, % at 3 µM; 0.59% of 360,000 active;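 active means inhibition above a per-plate cutoff, the mean of that plate's test compounds plus 3 SD, cut at about 27% in these data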;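 further: 0% = acetylcholine EC80 with DMSO and 100% = DMSO without agonist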
Active calls of the source: *. The list is not random: actives were taken first. Their share in the collection is about 1.7%.

SMILES	CHO-K1 Ca antag	CHO-K1 Ca PAM	CHRM5 PAM	CHRM5 agonist	CHO-K1 Ca ag	M5 antag
COc1cc(C2CC(=O)C=C(O)C2)cc(OC)c1OC (stereo unspecified)	25*	-8	-3	0	-1	2
COc1cc(/C=C2\SC(=S)N(c3cccnc3)C2=O)ccc1O	2	7	-6	9	18*	12
Cc1cc(C(=O)NNC(=O)c2ccc(C)s2)c(C)o1	-4	13	-4	0	1	10
Cc1nc(NCCc2cnc[nH]2)c2oc3ccccc3c2n1	-7	14	-6	-2	1	13
CCOC(=O)Cc1csc(NC(=O)Nc2ccc(OC(F)(F)F)cc2)n1	34*	-15	-21	11	10	22
Cc1c(OCC(=O)N2CCN(c3ccccc3)CC2)ccc2c3c(c(=O)oc12)CCCC3	25*	8	-4	-4	2	3
CC(=O)Nc1ccc(NC(=O)C(C)OC(=O)CCC2CCCC2)cc1 (stereo unspecified)	24*	18	-1	-3	0	-2
Oc1ccccc1C1=Nc2nc3ccccc3n2C(c2ccccc2)C1 (stereo unspecified)	-5	16	-2	-5	1	-10
CCOC(=O)CSc1nnc(CNC(=O)c2ccc([N+](=O)[O-])cc2)n1C	-6	10	22*	5	0	-6
O=C(Nc1ccc(F)cc1)Nc1ccc2c(c1)OCO2	10	-11	-10	3	21*	5
COc1cccc(CNC(=O)C2(C)CCCCN2C)c1 (stereo unspecified)	-8	18	-1	-4	1	-6
C=CCNC(=O)NC(=O)COC(=O)C(C)Oc1ccc(Cl)cc1Cl (stereo unspecified)	-13	16	2	-4	1	2
C#CCC(NC(=O)c1ccc(C#N)cc1)C(=O)NCCC (stereo unspecified)	-4	7	2	2	0	6
C[C@H](NC(=O)c1ccco1)C(=O)Nc1ccc2c(c1)OCO2	-1	2	-4	-2	0	0
Cc1ccc(S(=O)(=O)NC(CC(C)C)C(=O)N2CCOCCOCCOCCOCC2)cc1 (stereo unspecified)	5	-4	-7	-2	0	24
CN(C)Cc1ccccc1C(O)(c1ccccc1)c1ccccc1	-22	3	-33	-22	1	23
O=C1CCCC2=C1C1c3ccccc3C(=O)N1c1ccc(C(=O)c3ccccc3)cc1N2 (stereo unspecified)	24*	-1	-15	-6	3	12
CCn1c(SCC(=O)c2ccc(NS(=O)(=O)c3ccccc3)cc2)nnc1-c1cccs1	24*	-5	-10	-1	0	10
Cc1ccc(C(=O)Nc2ccc(Nc3ccccc3)cc2)cc1Br	-16	19	-2	-2	0	-2
O=C(Nc1ccc(OC(F)F)c(Cl)c1)c1cccc(OC(F)F)c1	5	4	-22	-5	8	40*
CCCCCC(=O)Nc1cccc(C2=NOC3(C2)C[C@H](C(N)=O)N(C(=O)c2ccccc2)C3)c1 (stereo partly specified)	-13	12	19*	3	0	3
c1ccc(-n2nnnc2Oc2ccc(-c3nnco3)cc2)cc1	-8	8	-25	84*	0	79*
CC[N+]1(C)CCC(=C2c3ccccc3CC(=O)c3sccc32)CC1 (stereo unspecified)	5	13	-17	-7	0	99*
CCCNC(=O)COC(=O)c1cccnc1Nc1ccccc1F	13	-5	5	-4	0	-3
O=C(CCn1c(=O)oc2ccccc21)NCCN1CCc2ccccc2C1	1	19	-5	-4	3	14
SMILES	CHO-K1 Ca antag	CHO-K1 Ca PAM	CHRM5 PAM	CHRM5 agonist	CHO-K1 Ca ag	M5 antag
Cc1ccc(C(=O)/C=C/Nc2cccc(O)c2)cc1	5	-13	35*	-1	1	18
O=C1C(O)CCN1C1CCCCC1 (stereo unspecified)	-5	4	1	0	0	12
CCSc1ncc(Cl)c(C(=O)Nc2ccc(S(=O)(=O)Nc3onc(C)c3C)cc2)n1	6	-9	3	4	0	48*
COCCCNc1nc(N)c([N+](=O)[O-])c(Nc2cc(OC)ccc2OC)n1	-17	30	8	36*	4	5
Cc1ccc(S(=O)(=O)Nc2ccc3c(c2)C(=O)N([C@@H](C)CO)C[C@@H](C)[C@@H](CN(C)S(=O)(=O)c2ccccc2)OCCCC[C@H](C)O3)cc1	24*	-15	2	-1	0	1
O=C(CN1CCOCC1)Nc1cccc(C(=O)Nc2cccc(C(F)(F)F)c2)c1	0	6	-13	-3	1	9
Cc1cc(C)c(C(=O)c2ccccc2)c(C)c1	0	0	-2	3	0	13
CC(NC(=O)OCc1ccccc1)C(=O)NCC1CCCO1 (stereo unspecified)	-2	17	-2	-1	0	-1
CCc1ccc(NC(=O)CSc2nc3ccccc3c(=O)n2CCCC(=O)N2CCCC2)cc1	25*	-4	-3	0	0	4
O=C(C[n+]1cc(-c2ccccc2)n2c1CCC2)N1c2ccccc2Sc2ccccc21	-6	18	-19	-10	0	52*
CCNC(=O)C/C(C)=N/NC(=O)C1CCCCC1	-9	16	2	-3	0	-4
C=CC[n+]1c(/C=C2\C=Cc3cc(C)ccc3N2CC)ccc2ccccc21	38*	-7	-15	5	16*	37*
COc1c(O)cc2c(c1O)C1OC(CO)C(O)C(O)C1OC2=O (stereo unspecified)	28*	-13	-15	46*	0	-2
Cc1ccc(NC(=O)CSc2ccc(S(=O)(=O)N3CCCC3)cn2)cc1F	-2	15	-3	-1	16*	2
COCCCNC(=O)c1cn(Cc2c(F)cccc2Cl)nn1	-11	11	30*	0	0	-14
CCC(CC)C(=O)Nc1ccc(C)c(O)c1	-2	8	1	-3	1	4
O=C(COC(=O)CCSc1ccc(Cl)cc1)NCCc1ccccc1	6	20	-2	0	2	2
CCCCCN1C=CC=C/C1=C\C=C(C#N)C#N	1	-6	-3	10	6	-1
CCc1ccc(NC(=O)C(CC)c2ccccc2)cc1 (stereo unspecified)	-4	24	-2	24*	19*	2
CC(=O)NC(c1ccccc1)c1cc([N+](=O)[O-])c2cccnc2c1O (stereo unspecified)	-7	-9	22*	3	1	-13
COc1ccc(C2/C(=C(/O)c3ccc(S(=O)(=O)N4CCOCC4)cc3)C(=O)C(=O)N2CCN2CCOCC2)cc1 (stereo unspecified)	-13	-2	1	-1	1	-2
CCSc1nsc(NC(=O)Nc2ccc(F)cc2F)n1	20	-6	-16	9	9	16

Compound activity: PubChem, The Scripps Research Institute Molecular Screening Center
